MC4R antagonist: blocks human MC4R cAMP signaling; 360,000 tested, 0.48% active; inhibition, % at 6.5 µM; P32245; MC4R-expressing cells, MTII-stimulated cAMP, LANCE TR-FRET;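 active means inhibition above its plate's cutoff, the mean of tested wells on that plate plus 3 SD, cut at about 29% in these data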;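 further: 0% = Melanotan II alone and 100% = Melanotan II plus saturating MCL0020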
Target sequence (P32245 whole entry, looked up): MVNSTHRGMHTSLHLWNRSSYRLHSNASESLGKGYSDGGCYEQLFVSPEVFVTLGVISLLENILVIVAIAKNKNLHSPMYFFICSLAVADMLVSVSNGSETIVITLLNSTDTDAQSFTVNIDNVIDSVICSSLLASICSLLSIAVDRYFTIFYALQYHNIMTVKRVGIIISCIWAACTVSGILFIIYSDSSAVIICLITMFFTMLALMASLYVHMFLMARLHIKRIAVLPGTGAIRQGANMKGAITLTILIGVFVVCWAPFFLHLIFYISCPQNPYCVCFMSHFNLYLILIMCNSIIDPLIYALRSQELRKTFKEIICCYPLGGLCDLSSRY
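Assay system: U2OS cells stably expressing human melanocortin 4 receptor (MC4R) / Dosing: 6.5 µM / Timing: compound 30 min, challenge 1 h, detection 1 h / Measured by: Eu-cAMP/anti-cAMP TR-FRET, emission 671 nm / Replicates: singlicate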
Exocytosis inh: blocks lytic granule exocytosis; TALL-104 LAMP-1 surface exposure, flow cytometry; cells stimulated with thapsigargin and PMA; inhibition, % at 10 µM; 360,000 tested, 0.66% active; AID 651702;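 active means inhibition above about 55%, limit read from the data; inconclusive means no clear call, values can overlap the other calls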
EBI2 antag: EBI2 (human) antagonism; EBI2 beta-arrestin recruitment, luminescence, 7a,25-OHC stimulated; 360,000 tested, 0.81% active; P32249; inhibition, % at 5 µM; in the data active means inhibition above about 38%;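 further: enzyme fragment complementation signal reports receptor beta-arrestin coupling in cells; 0% = agonist plus DMSO wells and 100% = wells without agonist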
Myeloid diff MLP: myeloid differentiation induction; ER-HoxA9 myeloid progenitors, lysozyme-GFP differentiation, flow cytometry; calls only at 10 µM; 360,000 tested, 1% active;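 active means normalized GFP-positive differentiation at or above the plate's own cutoff, the solvent-only control mean plus 3 SD; inconclusive means no clear call, values can overlap the other calls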;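 further: cells exposed to compound for four days before flow analysis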
MC4R ag barr: activates human MC4R beta-arrestin recruitment; U2OS MC4R beta-arrestin complementation, luminescence; percent of melanotan II response, DMSO zero; AID 540308; 360,000 tested, 0.98% active; activation, % at 8.9 µM; P32245;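 active means activation above a per-plate cutoff, the mean activation of sample wells on that plate plus 3 SD, cut at about 8% in these data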
cAMP nonselect: U2OS forskolin cAMP inhibition counter-screen; parental U2OS, LANCE TR-FRET; 1,600 tested, 26% active; shares compounds with MC4R antagonist; inhibition, % at 6.5 µM;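 active means mean inhibition over triplicates above the low-control well mean plus 3 SD, set per campaign, cut at about 13% in these data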;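 further: signal is single emission at 671 nm which falls as cellular cAMP rises; 0% = forskolin-stimulated wells and 100% = buffer without forskolin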
MC4R antag conf: human MC4R cAMP antagonism confirmation; shares compounds with MC4R antagonist; MC4R-expressing cells, MTII-stimulated cAMP, TR-FRET; inhibition, % at 6.5 µM; 1,600 tested, 27% active; AID 602195; in the data active means inhibition above about 29%;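 further: 0% = agonist stimulated wells alone and 100% = agonist stimulated wells plus saturating reference antagonist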
* marks the source's active call; other numbers are inactive results; i = inactive; ? = inconclusive; nt = not tested or not shown; + = active, no number. The list is not random: actives were taken first. Their share in the collection is about 3.7%.

SMILES	MC4R antagonist	Exocytosis inh	EBI2 antag	Myeloid diff MLP	MC4R ag barr	cAMP nonselect	MC4R antag conf
C=CCn1c(=O)c(C=Nc2c(OC)cccc2[N+](=O)[O-])c(O)n(CCCC)c1=O	3.8	-2.7	2.3	i	1.1	nt	nt
Cc1nn(Cc2ccccc2Cl)c(C)c1C(=O)OCC(=O)NC1CCCC(C)C1C (stereo not given)	7.9	1.7	12.6	i	2.8	nt	nt
Cc1ccc(Cn2ccccc2=N)cc1	10.0	-2.6	8.9	i	-0.8	nt	nt
CCCN1CCCC(C(=O)c2cc(C)c(OC)c(C)c2)C1 (stereo not given)	-1.7	-5.2	-16.3	i	-2.4	nt	nt
C[CH2][Hg][S]c1ccccc1C(=O)O	95.2*	69.3*	0.5	+	-0.8	40.0*	91.4*
CCOP(=O)(CCP(=O)(OCC)OCC)OCC.C[CH2][Sn]([Cl])([Cl])[CH2]C	69.9*	-9.1	-19.8	nt	-1.6	10.8	28.9*
NC(=S)c1cn(C2OC(CO)C(O)C2O)c2ncnc(N)c12 (stereo not given)	31.1*	-3.1	0.8	?	-2.2	0.5	28.0
CN(Cc1ccccc1)C(=C(Cl)Cl)/C(=C1/NCCN1Cc1ccc(Cl)nc1)[N+](=O)[O-]	23.2	-1.5	2.0	i	3.1	nt	nt
C[C@@H]1O[C@@H](O[C@@H]2C=C3CCC4C(CC[C@]5(C)[C@@H](c6ccc(=O)oc6)CC[C@]45O)[C@@]3(C)CC2)[C@H](O)[C@H](O)[C@H]1O (stereo not given in full)	3.2	-0.7	-47.8	i	25.3*	nt	nt
O=C(NN=Cc1ccc(N(CCCl)CCCl)cc1)C(=O)c1c[nH]c2ccccc12	30.8*	1.7	17.1	?	0.9	2.4	26.5
O=C(NN=Cc1ccc(N(CCCl)CCCl)cc1)c1cc(=O)[nH]c(=O)[nH]1	2.5	2.4	4.7	i	0.5	nt	nt
CN(C)c1ccc(/C=C/c2cc[n+](C)c3ccccc23)cc1	-35.4	-14.9	3.7	?	-4.8	nt	nt
Nc1ccc(C2(c3ccc(N)cc3)CCCCC2)cc1	12.2	-7.3	-5.7	i	-0.7	nt	nt
C[C@@H]1COc2cccc(N3CCN(C)CC3)c2S(=O)(=O)N1	nt	-5.4	-4.4	i	nt	nt	nt
C[C@]12CCC3C(CC[C@H]4C[C@@H](O)CC[C@]34C)C1=CC[C@@H]2O (stereo not given in full)	10.0	1.2	0.9	i	-1.8	nt	nt
CC12CC[C@H]3[C@@H](CCC4(O)C[C@H](O)CCC34/C=N/NC(=O)c3ccccc3O)C1(O)CCC2C1=CC(=O)OC1 (stereo not given in full)	29.2*	4.1	3.1	i	6.1	-4.9	-3.9
C/C(=N\NC(=O)c1ccccc1)c1c(O)n(Cc2ccccc2)c(=O)[nH]c1=O	0.2	-2.9	-8.1	i	-1.5	nt	nt
C/C(=N\Nc1cccc2ccccc12)c1c(O)n(Cc2ccccc2)c(=O)[nH]c1=O	28.5*	10.7	-9.2	i	0.0	-1.8	-6.9
COc1cc2c(c(OC)c1OC)-c1ccc(SC)c(=O)cc1C(N)CC2 (stereo not given)	-32.9	-11.6	-12.2	nt	-1.1	nt	nt
COc1cc2c(c(OC)c1OC)-c1ccc(OC)c(=O)cc1C(N)CC2 (stereo not given)	-16.6	-2.1	-5.0	nt	-0.6	nt	nt
O=C1NC(=O)N(c2ccccc2)C(=O)/C1=C/c1coc2ccc(O)cc2c1=O	-1.8	-1.8	2.1	+	0.3	nt	nt
C=C1C(C)C2C(Cc3ccccc3)NC(=O)C23OC(=O)/C=C/C(O)CCCC(C)C/C=C/C3C1O (stereo not given)	35.6*	9.1	-29.5	nt	0.3	1.3	-1.8
CCCCn1c(O)c(C(C)=NCc2cc(OC)cc(OC)c2)c(=O)[nH]c1=O	-1.1	-0.9	-18.1	+	0.5	nt	nt
COc1cc(C=NNC(=S)Nc2ccc(S(=O)(=O)N3CCCCC3)cc2)cc(OC)c1OC	2.9	0.5	23.2	i	-2.1	nt	nt
Nc1ncnc2c1ccn2[C@@H]1O[C@H](CO)[C@@H](O)[C@H]1O	44.7*	-3.1	2.7	?	0.1	93.6*	78.5*
SMILES	MC4R antagonist	Exocytosis inh	EBI2 antag	Myeloid diff MLP	MC4R ag barr	cAMP nonselect	MC4R antag conf
N/C(=N\[N+](=O)[O-])N1CCN(C(=O)c2ccccn2)CC1	4.5	-2.8	-2.4	i	-2.2	nt	nt
CCCNC(=O)c1c(N)n(CC2CCCO2)c2nc3ccccc3nc12 (stereo not given)	2.1	7.1	2.1	i	-0.8	nt	nt
COc1ccc(C(=O)N/N=C/C23CC[C@@H](O)CC2(O)CC[C@@H]2[C@@H]3CCC3(C)C(C4=CC(=O)OC4)CCC23O)cc1 (stereo not given in full)	2.2	6.1	-6.8	+	6.0	nt	nt
CN1C(=O)C(=Cc2c(OCc3cnc(Cl)s3)ccc3ccccc23)C(=O)N(C)C1=O	3.6	-0.5	-8.1	i	-1.6	nt	nt
COc1cc(/C=C/C(=O)c2c(O)n(CCc3ccccc3)c(=O)[nH]c2=O)ccc1O	9.2	3.2	4.3	+	1.0	nt	nt
Cc1ccccc1CN1Cc2cnnn2-c2ccccc2C1C#N (stereo not given)	37.1*	11.3	-19.4	?	-0.8	5.0	45.1*
O=C1NC(=O)N(c2ccccc2)C(=O)/C1=C/c1ccc(Sc2ccccc2)o1	29.3*	-1.7	23.6	i	-2.4	17.6*	5.7
C#C[C@@]1(O)CCC2C3CCC4=C/C(=N/OCC(=O)NC(CCC(N)=O)C(=O)O)CC[C@]4(C)C3CC[C@@]21C (stereo not given in full)	1.5	-5.7	-6.8	i	-1.0	nt	nt
C[C@]12CC[C@@H](O)CC1=CCC1C2CC[C@@]2(C)C1CC[C@@H]2O (stereo not given in full)	10.7	-2.6	-7.4	i	-1.2	nt	nt
N#CC(C#N)=Cc1ccc(N2CCOCC2)cc1	20.0	-0.4	-6.2	i	0.6	nt	nt
Fc1cccc(F)c1-c1nc(-c2ccc(Cl)cc2)no1	5.0	-2.0	-1.6	i	-1.4	nt	nt
COc1ccccc1N1C(=O)NC(=O)/C(=C\c2cnn(-c3ccccc3)c2)C1=O	30.1*	-3.2	18.4	i	2.3	11.0	8.6
C[C@@H]1O[C@@H](O[C@@H]2C=C3CC[C@@H]4C(CC[C@]5(C)[C@@H](c6ccc(=O)oc6)CC[C@]45O)[C@@]3(C)CC2)[C@H](O)[C@H](O)[C@H]1O (stereo not given in full)	10.7	1.4	-12.8	i	37.7*	nt	nt
CC(C)c1ccc(-n2c(O)c(C=NCCN3CCNCC3)c(=O)[nH]c2=S)cc1	11.3	0.8	7.4	+	1.2	nt	nt

High-throughput results (PubChem)
